≈ marks a conversion by molar mass, not a printed value. Each block holds one compound with its values, some of them ahead of it. Calls of active or inactive are those of the source. The rule behind the calls is not given here.
Tests used:
[1] = Lipophilicity log P of the compound; type: physicochemical; conditions: octanol/water
[2] = Aqueous solubility at pH 7; type: physicochemical; conditions: aqueous medium
[3] = Aqueous solubility at pH 7.4; type: physicochemical; conditions: aqueous medium
In short: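 Solubility measured in water at pH 7.4.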

[4] = Solubility in dilute HCl at pH 2.3; type: physicochemical
Rattus norvegicus [5] = assay: Anxiolytic activity in rat assessed as increase in time spent on open arm at 18 mg/kg, po by elevated plus-maze test; type: functional, organism-based; parameters: dose 18 mg/kg
In short: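 Rat elevated plus maze: percent of test time spent in the open arms. Oral dosing in 0.25% Methocel 60 min before testing; n = 12 per dose, mean ± SEM. Analysed by ANOVA followed by Fisher's LSD comparisons against vehicle.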

Rattus norvegicus [6] = assay: Anxiolytic activity in rat assessed as decrease in latency to exit dark chamber at 10 mg/kg, po by defensive withdrawal test relative to untreated control; type: functional; parameters: scale not given: the % may be the effect or the level left
In short: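 Rat defensive withdrawal: latency to leave the dark chamber and explore the open field, maximum 900 s. Dosed orally in 0.25% Methocel 60 min before testing; n = 8 per dose, mean ± SEM. Analysed by Kruskal–Wallis followed by Mann–Whitney U against vehicle.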

[7] = target: T1, Corticotropin-releasing factor receptor 1 (Rattus norvegicus, UniProt P35353); assay: Displacement of [125I]Tyro-rat/human CRF from CRF1 receptor in rat cortical membrane by gamma counting; type: cell membranes
T1 sequence (P35353 whole entry): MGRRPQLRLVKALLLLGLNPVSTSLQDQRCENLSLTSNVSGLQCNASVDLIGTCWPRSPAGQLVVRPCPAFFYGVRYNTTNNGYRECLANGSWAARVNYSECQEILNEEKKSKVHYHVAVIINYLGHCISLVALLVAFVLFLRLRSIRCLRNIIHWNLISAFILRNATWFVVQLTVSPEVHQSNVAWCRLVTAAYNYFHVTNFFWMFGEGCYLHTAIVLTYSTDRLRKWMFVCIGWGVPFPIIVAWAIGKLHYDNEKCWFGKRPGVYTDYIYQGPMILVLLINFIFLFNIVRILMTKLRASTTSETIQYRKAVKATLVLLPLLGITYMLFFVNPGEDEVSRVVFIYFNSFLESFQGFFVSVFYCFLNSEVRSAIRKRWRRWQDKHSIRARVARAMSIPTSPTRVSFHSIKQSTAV
In short: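 Binding to CRF receptors in rat cortical homogenate.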

[8] = AUC in Beagle dog at 1 mg/kg, po by cassette dosing; type: ADME, organism-based, Canis lupus familiaris; parameters: dose 1 mg/kg, route oral; conditions: plasma
[9] = Cmax in Beagle dog at 1 mg/kg, po by cassette dosing; type: ADME, organism-based, Canis lupus familiaris; parameters: dose 1 mg/kg, route oral; conditions: in vivo
[10] = Half life in Beagle dog at 1 mg/kg, po by cassette dosing; type: ADME, organism-based, Canis lupus familiaris; parameters: dose 1 mg/kg, route oral; conditions: in vivo
[11] = Half life in Beagle dog by discrete dosing; type: ADME, organism-based, Canis lupus familiaris; conditions: in vivo
[12] = target: T1, Corticotropin-releasing factor receptor 1; assay: Agonist activity at CRF1 receptor in rat pituitary cells
[13] = Clearance in rat at 1 mg/kg, iv and 5 mg/kg, po; type: ADME, organism-based; conditions: in vivo
In short: (§1)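 Rats (n = 3) received 1 mg/kg iv in 10% DMAC, 70% propylene glycol and deionized water, or 5 mg/kg orally in 0.5% methylcellulose.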

[14] = Volume of distribution at steady state in rat at 1 mg/kg, iv and 5 mg/kg, po; type: ADME, organism-based; conditions: in vivo, read-out: Vdss
In short: (§2)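 Rats (n = 3) dosed iv at 1 mg/kg in 10% DMAC, 70% propylene glycol and deionized water, and orally at 5 mg/kg in 0.5% methylcellulose.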

[15] = Cmax in rat at 5 mg/kg, po; type: ADME, organism-based; parameters: dose 5 mg/kg, route oral; conditions: in vivo; in short: as §1
[16] = Tmax in rat at 5 mg/kg, po; type: ADME, organism-based; parameters: dose 5 mg/kg, route oral; conditions: in vivo; in short: as §2
[17] = Oral bioavailability in rat at 5 mg/kg; type: ADME, organism-based; conditions: in vivo
In short: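 Rats (n = 3) were dosed at 1 mg/kg iv in 10% DMAC, 70% propylene glycol and deionized water, and at 5 mg/kg po in 0.5% methylcellulose.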

[18] = AUC (0 to infinity) in chimpanzee at 0.5 mg/kg, iv; type: ADME, organism-based, Pan troglodytes; parameters: time infinity, dose 0.5 mg/kg, route intravenous; conditions: plasma
In short: (§3)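 Chimpanzee PK. Oral: 1 mg/kg in two alert animals, given as a 1 mg/mL suspension in 50–50 (v/v) 0.5% methylcellulose/Tang orange juice with 1% Tween-80. IV: 0.5 mg/kg in one animal in 10% DMAC, 70% propylene glycol and deionized water, infused over 10 min (0.2 mL/kg). EDTA blood was taken predose and at 2–96 h; iv sampling added 6, 15 and 30 min.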

[19] = AUC (0 to infinity) in chimpanzee at 1 mg/kg, po; type: ADME, organism-based, Pan troglodytes; parameters: time infinity, dose 1 mg/kg, route oral; conditions: plasma; in short: as §3
[20] = Cmax in chimpanzee at 1 mg/kg, po; type: ADME, organism-based, Pan troglodytes; parameters: dose 1 mg/kg, route oral; conditions: in vivo; in short: as §3
[21] = Clearance in chimpanzee at 0.5 mg/kg, iv; type: ADME, organism-based, Pan troglodytes; parameters: dose 0.5 mg/kg, route intravenous; conditions: in vivo; in short: as §3
[22] = Volume of distribution at steady state in chimpanzee at 0.5 mg/kg, iv; type: ADME, organism-based, Pan troglodytes; parameters: dose 0.5 mg/kg, route intravenous; conditions: in vivo, read-out: Vdss
In short: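 Single chimpanzee given 0.5 mg/kg iv over 10 min (0.2 mL/kg) in 10% DMAC, 70% propylene glycol and deionized water. EDTA blood taken predose, at 6, 15 and 30 min, and at 2 to 96 h.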

[23] = Elimination half life in chimpanzee at 0.5 mg/kg, iv; type: ADME, organism-based, Pan troglodytes; parameters: dose 0.5 mg/kg, route intravenous; conditions: in vivo, read-out: beta t1/2 (converted)
In short: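 One chimpanzee received 0.5 mg/kg iv over 10 min (0.2 mL/kg) in 10% DMAC, 70% propylene glycol and deionized water. Blood was drawn into EDTA predose and at 6, 15, 30 min and 2, 4, 6, 9, 12, 24, 36, 48, 72 and 96 h.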

[24] = Elimination half life in chimpanzee at 1 mg/kg, po; type: ADME, organism-based, Pan troglodytes; parameters: dose 1 mg/kg, route oral; conditions: in vivo, read-out: beta t1/2 (converted)
In short: (§4)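 Two alert chimpanzees were given 1 mg/kg po as a 1 mg/mL suspension in 50:50 (v/v) 0.5% methylcellulose and Tang orange juice containing 1% Tween-80. EDTA blood was taken predose and at 2–96 h. Bioavailability was calculated against a 0.5 mg/kg iv dose given to one animal.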

[25] = Oral bioavailability in chimpanzee at 1 mg/kg; type: ADME, organism-based, Pan troglodytes; conditions: in vivo; in short: as §4

logP [1]: 4.97
solubility [2]: < 1 µg/mL
solubility [3]: < 1 µg/mL
solubility [4]: 230 µg/mL (≈ 561 µM)
SMILES: COCC(COC)Nc1nc(C)nc2c(-c3ccc(Cl)cc3Cl)c(C)nn12
Activity (Rattus norvegicus [5]): Active
Activity (Rattus norvegicus [6]): 72%

IC50 [7]: 81.6 nM
SMILES: CCN(C)c1nc(C)nc2c(-c3ccc(OC)nc3C)c(C)nn12

IC50 [7]: 3.5 nM
AUC [8]: 0.955 µM·h
Cmax [9]: 156 nM
half-life [10]: 11.8 h
SMILES: CCCC(C)Nc1nc(C)nc2c(-c3ccc(OC)nc3C)c(C)nn12 (centres undefined)

IC50 [7]: 5.1 nM
SMILES: CCCCC(C)Nc1nc(C)nc2c(-c3ccc(OC)nc3C)c(C)nn12 (centres undefined)

IC50 [7]: 14.9 nM
SMILES: CCCN(CCC)c1nc(C)nc2c(-c3c(C)cc(N(C)C)nc3C)c(C)nn12

IC50 [7]: 12 nM
SMILES: CCN(CC)c1nc(C)nc2c(-c3ccc(OC)nc3C)c(C)nn12

IC50 [7]: 5.7 nM
SMILES: CCCN(CCC)c1nc(C)nc2c(-c3ccc(OC)nc3C)c(C)nn12

half-life [11]: 27 h
IC50 [12]: 72.9 nM
logP [1]: 4.76
AUC [8]: 1.66 µM·h
Cmax [9]: 369 nM
half-life [10]: 10.1 h
solubility [3]: < 1 µg/mL
solubility [4]: 2500 µg/mL
clearance [13]: 20 mL/min/kg
Vd [14]: 14.6 L/kg
Cmax [15]: 851 nM
Tmax [16]: 0.5 h
bioavailability [17]: 51%
AUC(0-inf) [18]: 2.04 µM·h
AUC(0-inf) [19]: 0.212 µM·h
Cmax [20]: 27 nM
clearance [21]: 10.2 mL/min/kg
Vd [22]: 9.52 L/kg
half-life [23]: 20.2 h
half-life [24]: 16.5 h
bioavailability [25]: 5.2%
SMILES: COCCN(CCOC)c1nc(C)nc2c(-c3ccc(OC)cc3C)c(C)nn12.O=S(=O)(O)c1ccccc1

IC50 [7]: 7 nM
AUC [8]: 0.916 µM·h
Cmax [9]: 168 nM
half-life [10]: 7.9 h
SMILES: CC[C@H](C)Nc1nc(C)nc2c(-c3ccc(OC)nc3C)c(C)nn12

IC50 [7]: 4.5 nM
SMILES: CCC[C@H](C)Nc1nc(C)nc2c(-c3ccc(OC)nc3C)c(C)nn12

IC50 [7]: 25.6 nM
SMILES: CCC(CC)Nc1nc(C)nc2c(-c3c(C)cc(N(C)C)nc3C)c(C)nn12

IC50 [7]: 133 nM
SMILES: COCCN(CCOC)c1nc(C)nc2c(-c3c(C)cc(N(C)C)nc3C)c(C)nn12

IC50 [7]: 58 nM
SMILES: CCN(CC)c1nc(C)nc2c(-c3c(C)cc(N(C)C)nc3C)c(C)nn12

IC50 [7]: 6.6 nM
SMILES: CCN(CCOC)c1nc(C)nc2c(-c3ccc(OC)nc3C)c(C)nn12

logP [1]: > 5
solubility [2]: < 1 µg/mL
SMILES: CCCCN(CC)c1nc(C)nc2c1c(C)cn2-c1c(C)cc(C)cc1C.Cl

IC50 [7]: 32.8 nM
SMILES: CCCCN(CC)c1nc(C)nc2c(-c3c(C)cc(N(C)C)nc3C)c(C)nn12

IC50 [7]: 12.8 nM
SMILES: CCCCN(CCC)c1nc(C)nc2c(-c3c(C)cc(N(C)C)nc3C)c(C)nn12
